pEC50: −log10 of the molar value.

The pEC50 is −log10 of the EC50, conventionally taken in molar units. Read a high pEC50 as a small EC50.

Data set [1] concerns the target Protein kinase C delta type (Homo sapiens, UniProt Q05655). As to the kind of experiment: Binding affinity to PKCdelta C1B subdomain after 1 hr by fluorescence quenching analysis. The essentials:
(§1)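 Purified C1B subdomain of PKC delta, epsilon or theta was titrated with ligand in 50 mM Tris, 150 mM NaCl, 2 mM DTT, ZnSO4, pH 7.2, at 25 °C. Intrinsic fluorescence was excited at 280 nm and emission recorded from 300–550 nm. (F0−F)/F at 350 nm was plotted against ligand concentration, and the curve was fitted to a modified Hill equation to give EC50 and Hill coefficient.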

For data set [2], the target named is T1, Protein kinase C epsilon type (Homo sapiens, UniProt Q02156).
T1 sequence (Q02156 whole entry): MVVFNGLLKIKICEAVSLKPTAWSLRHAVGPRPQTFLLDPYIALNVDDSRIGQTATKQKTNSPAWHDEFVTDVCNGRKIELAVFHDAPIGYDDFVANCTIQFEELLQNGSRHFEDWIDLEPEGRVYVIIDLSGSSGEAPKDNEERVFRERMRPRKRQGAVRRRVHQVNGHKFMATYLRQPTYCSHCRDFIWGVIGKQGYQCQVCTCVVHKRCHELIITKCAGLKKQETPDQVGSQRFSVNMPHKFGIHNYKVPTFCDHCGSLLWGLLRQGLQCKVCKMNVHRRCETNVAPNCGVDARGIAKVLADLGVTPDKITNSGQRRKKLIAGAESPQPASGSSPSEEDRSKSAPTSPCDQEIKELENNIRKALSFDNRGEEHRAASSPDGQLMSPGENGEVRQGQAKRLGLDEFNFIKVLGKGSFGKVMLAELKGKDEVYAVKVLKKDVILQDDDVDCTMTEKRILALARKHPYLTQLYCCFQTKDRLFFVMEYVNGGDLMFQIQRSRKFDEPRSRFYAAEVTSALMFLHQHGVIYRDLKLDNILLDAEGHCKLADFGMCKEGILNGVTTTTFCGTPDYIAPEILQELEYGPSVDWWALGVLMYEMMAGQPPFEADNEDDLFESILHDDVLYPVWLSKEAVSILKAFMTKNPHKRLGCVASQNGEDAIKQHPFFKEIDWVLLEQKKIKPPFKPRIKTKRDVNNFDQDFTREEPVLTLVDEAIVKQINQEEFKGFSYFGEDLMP
As to the kind of experiment: Binding affinity to PKCepsilon C1B subdomain after 1 hr by fluorescence quenching analysis. In outline:
as §1

Data set [3] has as its target Protein kinase C theta type (Homo sapiens, UniProt Q04759). Description: Binding affinity to PKCtheta C1B subdomain after 1 hr by fluorescence quenching analysis. In outline:
as §1

Data set [4] in a line: Selectivity ratio of EC50 for PKCdelta C1B subdomain to EC50 for PKCtheta C1B subdomain. The essentials:
(§2)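 Ratios of EC50 values, each taken from a modified-Hill fit of intrinsic tryptophan/tyrosine fluorescence quenching (excitation 280 nm, read at 350 nm) of the C1B subdomains in Tris/NaCl/DTT/ZnSO4 buffer, pH 7.2, at 25 °C.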

Data set [5] is described as follows: Selectivity ratio of EC50 for PKCepsilon C1B subdomain to EC50 for PKCtheta C1B subdomain. The essentials: as §2
Data set [6] is described as follows: Solubility of the compound. The data set is classed as physicochemical.

Sequence of Protein kinase C delta type (Q05655 whole entry): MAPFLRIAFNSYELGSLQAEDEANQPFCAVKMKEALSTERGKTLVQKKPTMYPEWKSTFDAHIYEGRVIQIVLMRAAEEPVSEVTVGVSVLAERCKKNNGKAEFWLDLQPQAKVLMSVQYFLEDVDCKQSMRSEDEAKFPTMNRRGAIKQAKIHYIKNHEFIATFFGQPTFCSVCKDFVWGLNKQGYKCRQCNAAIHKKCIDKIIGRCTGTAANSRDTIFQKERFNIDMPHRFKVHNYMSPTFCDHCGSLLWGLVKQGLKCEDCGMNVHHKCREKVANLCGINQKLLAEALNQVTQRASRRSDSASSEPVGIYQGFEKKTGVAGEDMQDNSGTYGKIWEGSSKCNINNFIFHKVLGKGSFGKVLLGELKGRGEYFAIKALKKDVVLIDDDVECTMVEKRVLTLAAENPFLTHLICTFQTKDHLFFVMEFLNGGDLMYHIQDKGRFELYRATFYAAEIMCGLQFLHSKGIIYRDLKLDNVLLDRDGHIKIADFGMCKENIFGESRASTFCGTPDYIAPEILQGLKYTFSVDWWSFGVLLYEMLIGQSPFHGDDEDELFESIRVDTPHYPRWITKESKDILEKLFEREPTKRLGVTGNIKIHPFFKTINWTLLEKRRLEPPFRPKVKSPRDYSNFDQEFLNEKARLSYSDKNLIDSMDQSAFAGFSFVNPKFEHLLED
Sequence of Protein kinase C theta type (Q04759 whole entry): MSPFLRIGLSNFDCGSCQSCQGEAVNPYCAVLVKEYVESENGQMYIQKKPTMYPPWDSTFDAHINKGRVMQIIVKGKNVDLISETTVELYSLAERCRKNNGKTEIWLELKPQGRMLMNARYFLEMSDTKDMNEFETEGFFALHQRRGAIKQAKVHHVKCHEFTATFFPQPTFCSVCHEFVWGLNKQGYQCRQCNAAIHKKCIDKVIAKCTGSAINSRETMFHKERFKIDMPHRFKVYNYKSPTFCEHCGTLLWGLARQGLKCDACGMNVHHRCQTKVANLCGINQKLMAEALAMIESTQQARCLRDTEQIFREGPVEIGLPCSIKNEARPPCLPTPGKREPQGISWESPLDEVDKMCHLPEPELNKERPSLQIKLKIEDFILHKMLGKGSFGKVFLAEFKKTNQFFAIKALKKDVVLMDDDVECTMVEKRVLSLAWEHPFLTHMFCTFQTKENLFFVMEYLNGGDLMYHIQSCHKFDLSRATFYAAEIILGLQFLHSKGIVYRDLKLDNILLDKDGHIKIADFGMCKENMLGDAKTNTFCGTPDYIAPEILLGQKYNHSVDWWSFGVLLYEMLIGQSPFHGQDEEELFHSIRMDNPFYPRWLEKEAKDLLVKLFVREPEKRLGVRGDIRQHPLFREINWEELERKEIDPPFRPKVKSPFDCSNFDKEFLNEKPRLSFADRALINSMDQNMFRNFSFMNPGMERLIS

On to `COc1cc(/C=C/c2cc(/C=C/c3ccc(O)c(OC)c3)on2)ccc1O`, for which the pEC50 in data set [1] is 4.94; in data set [2] it was 4.93; in data set [3], 5.50. In addition, the Ratio EC50 in data set [4] and in data set [5] was 3 each time.
Consider `COc1cc(/C=C/c2cc(/C=C/c3ccc(O)c(OC)c3)[nH]n2)ccc1O` [CURCUMIN PYRAZOLE], for which the pEC50 in data set [1] was 4.82; in data set [2] it was 4.73; in data set [3], 5.14. The Ratio EC50 in data set [4] and in data set [5] was 2 each time.
On to `CCCCOc1ccc(/C=C/c2cc(/C=C/c3ccc(O)c(OC)c3)n[nH]2)cc1OC`, for which the negative-log EC50 (pEC50) was 4.66 in data set [1], 4.79 in data set [2] and 4.80 in data set [3].
For `CCCCOc1ccc(/C=C/c2cc(/C=C/c3ccc(OCCCC)c(OC)c3)on2)cc1OC`, in that order: 4.60, 4.63 and 5.15.
As for `CCCCCCCCOc1ccc(/C=C/c2cc(/C=C/c3ccc(OCCCCCCCC)c(OC)c3)on2)cc1OC`, the solubility result in data set [6] is listed as “Insoluble”.
